Where a SMILES comes first, the peptide text is derived from it.
Key:
Arf GAP2 [1] = biological target: T1, Arf GAP2 (Homo sapiens, UniProt Q8N6H7); test: Cargo peptide titration in coatomer-dependent GAP assay; assay type: biochemical; settings: for effect of peptide on Arf GAP2 activity: LUVs PI4P 0.03 μm, 3 min 30 °C
Method in brief: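 Arf GAP2 [1–521]-His6 (E. coli, refolded from inclusion bodies) at 11.4 nM, with 124 nM rat-liver coatomer. Substrate was 0.6 μM [α32P]GTP•myrArf1 on PI4P LUVs extruded through 0.03 μm pores. p23, p24 or p25 cytoplasmic-tail peptides (p25 also palmitoyl- or WRM-extended) were titrated in. Reactions ran 3 min at 30 °C. Palmitoyl-peptide data were fit to one-site binding with offset; duplicate experiments.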

Arf GAP2 [2] = biological target: T1, Arf GAP2; test: Time dependence; assay type: biochemical
Arf GAP2 [3] = biological target: T1, Arf GAP2; test: Saturation kinetics, tryptophan fluorescence based assay; assay type: biochemical; settings: 25 μM peptide, 124 nM coatomer, LUVs 0.03 μm
Method in brief: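 myrArf1•GTP was titrated into reactions with 114 nM Arf GAP2 [1–521]-His6, 124 nM coatomer and PI4P LUVs (0.03 μm pores), with or without 25 μM p25 peptide. GTP→GDP conversion was followed by tryptophan fluorescence. Readings were corrected for time-dependent fluorescence change of Arf GAP2 ± coatomer. Initial rates were fit to Michaelis-Menten and Hill equations; kcat came from Vmax.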

Arf GAP2 [4] = biological target: T1, Arf GAP2; test: Saturation kinetics following [α^32P]GTP hydrolysis; assay type: biochemical; settings: 25 μM peptide, 124 nM coatomer, LUVs 0.03 μm
Method in brief: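 Saturation kinetics used [α32P]GTP•Arf1, titrated into reactions with 10 nM Arf GAP2 [1–521]-His6 and 124 nM coatomer, with or without 25 μM p25 peptide. LUVs contained PI4P and were extruded through 0.03 μm pores. Reactions stopped after 3 min at 30 °C. Data were fit to Michaelis-Menten and Hill equations, with kcat calculated from Vmax; three experiments.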

Arf GAP2 [5] = biological target: T1, Arf GAP2; test: Coatomer titration in Arf GAP2 GAP assay; assay type: biochemical
Method in brief: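 Coatomer was titrated into reactions with 11.4 nM Arf GAP2 [1–521]-His6, 0.6 μM [α32P]GTP•myrArf1 and 25 μM p25 peptide. LUVs contained PI4P and were extruded through 1.0 or 0.03 μm pores. Reactions ran 3 min at 30 °C. Read-out was hydrolysis of Arf1-bound GTP.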

Arf GAP2 [6] = test: Effect of p25 on Arf GAP2 with and without coatomer; assay type: biochemical; settings: 3 min 30°C
Method in brief: (§1)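 GAP enzyme was Arf GAP2 [1–521]-His6 or His10-[325–724]ASAP1. Mixtures held 0.6 μM [α32P]GTP•Arf1 on PI4P LUVs extruded through 0.03 μm pores, with or without 124 nM coatomer and 25 μM p25 peptide. Fraction of GTP hydrolysed in 3 min at 30 °C was measured.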

Arf GAP1 = test: Effect of p25 on Arf GAP1 with and without coatomer; assay type: biochemical; settings: 25 μM p25, 28 nM Arf GAP1, 124 nM coatomer, 3 min 30°C
ASAP1 = test: Effect of coatomer and p25 on ASAP1 GAP activity; assay type: biochemical; settings: 1 nM ASAP1, 3 min 30°C
Method in brief: as §1

Arf GAP2 [7] = biological target: T1, Arf GAP2; assay type: biochemical; settings: for effect of phosphoinositide on Arf GAP2 activity: without coatomer
[8] = system: [α^32P]GTP•Arf1 (myrArf1); test: GAP assay: Arf GAP titration, hydrolysis of [α^32P]GTP bound to myrArf1; assay type: biochemical, Human; settings: for C50 (amount of Arf GAP needed for 50% of maximum observed hydrolysis) / Maximum GTP Hydrolysis: 0.6 μM [α^32P]GTP•Arf1, 3 min, 30 °C, mean ± SD, three experiments
Protein binding to LUVs = settings: 1 μM Arf GAP2; 5 min, 30°C; Coomassie Blue; not shown
Method in brief: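 Sucrose-loaded LUVs (1 mM total lipid), extruded through 0.03 or 1 μm pores, were incubated with purified Arf GAP2 (1 μM) for 5 min at 30 °C. Vesicles were pelleted at 100,000 × g for 15 min at 4 °C. Bound protein was resolved by SDS-PAGE and stained with Coomassie Blue.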

Arf GAP2 [9] = biological target: T1, Arf GAP2; settings: tryptophan fluorescence assay; ref [33]; cited from earlier work
coatomer = settings: ref [18]; cited from earlier work
[10] = 11.4 nM Arf GAP2, 124 nM coatomer
[11] = LUVs 2.5% PI4P, 0.03 μm pores, 124 nM coatomer and 25 μM p25 where indicated
[12] = LUVs 2.5% PI4P, 1.0 μm pores, 124 nM coatomer and 25 μM p25 where indicated
[13] = LUVs 2.5% PIP2, 0.03 μm pores, 124 nM coatomer where indicated
[14] = LUVs 2.5% PIP2, 1.0 μm pores, 124 nM coatomer where indicated

T1 sequence (Q8N6H7 whole entry): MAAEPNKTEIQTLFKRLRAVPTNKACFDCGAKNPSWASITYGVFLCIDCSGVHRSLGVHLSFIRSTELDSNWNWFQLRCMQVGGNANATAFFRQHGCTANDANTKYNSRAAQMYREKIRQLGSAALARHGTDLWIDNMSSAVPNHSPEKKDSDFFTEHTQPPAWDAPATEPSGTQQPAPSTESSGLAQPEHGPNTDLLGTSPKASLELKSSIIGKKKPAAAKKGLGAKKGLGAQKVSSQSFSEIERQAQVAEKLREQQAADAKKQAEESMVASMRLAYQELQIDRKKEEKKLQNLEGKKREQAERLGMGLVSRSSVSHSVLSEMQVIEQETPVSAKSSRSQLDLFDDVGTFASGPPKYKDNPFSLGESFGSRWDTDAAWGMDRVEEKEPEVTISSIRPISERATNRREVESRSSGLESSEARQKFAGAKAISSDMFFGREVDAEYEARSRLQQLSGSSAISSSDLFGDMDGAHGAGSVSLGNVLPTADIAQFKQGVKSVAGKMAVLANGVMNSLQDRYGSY

CSCC[C@H](NC(=O)[C@H](CCCNC(=N)N)NC(=O)[C@@H](N)Cc1c[nH]c2ccccc12)C(=O)N[C@@H](CCCNC(=N)N)C(=O)N[C@@H](Cc1c[nH]cn1)C(=O)N[C@@H](CC(C)C)C(=O)N[C@@H](CCCCN)C(=O)N[C@@H](CO)C(=O)N[C@@H](Cc1ccccc1)C(=O)N[C@@H](Cc1ccccc1)C(=O)N[C@@H](CCC(=O)O)C(=O)N[C@@H](C)C(=O)N[C@@H](CCCCN)C(=O)N[C@@H](CCCCN)C(=O)N[C@@H](CC(C)C)C(=O)N[C@H](C(=O)O)C(C)C (H-WRMRHLKSFFEAKKLV-OH)
effect of peptide on Arf GAP2 activity (Arf GAP2 [1]; [10]): stimulated activity

CC(C)C[C@H](NC(=O)[C@H](Cc1c[nH]cn1)NC(=O)[C@@H](N)CCCNC(=N)N)C(=O)N[C@@H](CCCCN)C(=O)N[C@@H](CO)C(=O)N[C@@H](Cc1ccccc1)C(=O)N[C@@H](Cc1ccccc1)C(=O)N[C@@H](CCC(=O)O)C(=O)N[C@@H](C)C(=O)N[C@@H](CCCCN)C(=O)N[C@@H](CCCCN)C(=O)N[C@@H](CC(C)C)C(=O)N[C@H](C(=O)O)C(C)C [p25] (H-RHLKSFFEAKKLV-OH; N-terminus and C-terminus assumed)
effect of p25 on time dependence of hydrolysis (Arf GAP2 [2]; 25 μM p25 with coatomer): accelerated hydrolysis | effect of p25 on kcat (Arf GAP2 [3]): increased the kcat of the reaction | effect of p25 on kcat (Arf GAP2 [4]): increased the kcat of the reaction | EC50 (Arf GAP2 [1]): 500 ± 200 nM | effect of peptide on Arf GAP2 activity (Arf GAP2 [1]; [10]): stimulated GAP activity | peptide concentration above which the effect decreased (Arf GAP2 [1]; concentrations greater than, 11.4 nM Arf GAP2, 124 nM coatomer): 25 to 50 µM | effect of p25 on coatomer dependence of Arf GAP2 activity (Arf GAP2 [5]; 25 μM p25, 11.4 nM Arf GAP2, 0.03 and 1.0 μm LUVs): increased the extent of hydrolysis | coatomer concentration at peak activity, with p25 (Arf GAP2 [5]; 25 μM p25 peptide, smaller LUVs, 11.4 nM Arf GAP2, 3 min, 30 °C): 100 nM | coatomer concentration below which p25 effect was greatest (Arf GAP2 [5]; smaller LUVs, 25 μM p25, 11.4 nM Arf GAP2): less than 250 nM | effect of p25 on Arf GAP2 with coatomer (Arf GAP2 [6]; 25 μM p25, 11.4 nM Arf GAP2, 124 nM coatomer): increased the activity in the samples containing both Arf GAP2 and coatomer | Arf GAP2 activity without coatomer (Arf GAP2 [6]; 25 μM p25, 11.4 nM Arf GAP2, no coatomer): No activity was detected in the absence of coatomer | effect of p25 on Arf GAP2 without coatomer (Arf GAP2 [6]; 25 μM p25, 3.4 μM Arf GAP2, no coatomer): had no effect | effect of p25 on Arf GAP1 (Arf GAP1): stimulated by p25 when coatomer was present | effect of p25 on ASAP1 with coatomer (ASAP1; 25 μM p25, 124 nM coatomer): coatomer-dependent inhibition was increased by p25 | effect of p25 on ASAP1 without coatomer (ASAP1; 25 μM p25, no coatomer): no effect in the absence of coatomer

CC[C@H](C)[C@H](NC(=O)[C@H](CC(C)C)NC(=O)[C@H](CCCCN)NC(=O)[C@H](CCCCN)NC(=O)[C@H](C)NC(=O)[C@H](CCCCN)NC(=O)[C@H](Cc1ccccc1)NC(=O)[C@H](Cc1ccccc1)NC(=O)[C@H](CCCNC(=N)N)NC(=O)[C@H](CCCNC(=N)N)NC(=O)[C@H](CC(C)C)NC(=O)[C@@H](N)Cc1ccc(O)cc1)C(=O)N[C@@H](CCC(=O)O)C(=O)O [p23] (H-YLRRFFKAKKLIE-OH; N-terminus and C-terminus assumed)
effect of peptide on Arf GAP2 activity (Arf GAP2 [1]; [10]): stimulated GAP activity

phosphatidylinositol 4-phosphate [PI4P]
reduction of C50 by PI4P (Arf GAP2 [7]; 124 nM coatomer present): 2 fold | effect of phosphoinositide on Arf GAP2 activity (Arf GAP2 [7]): had no effect by itself

phosphatidylinositol 4,5-bisphosphate [PIP2]
effect of phosphoinositide on Arf GAP2 activity (Arf GAP2 [7]): affected the extent of hydrolysis but not the C50

Arf GAP2: [1–521] Arf GAP2 His6 expressed in E. coli and purified from inclusion bodies
extent of hydrolysis at highest Arf GAP2 concentration ([8]; 3.4 μM Arf GAP2, no coatomer, footnote 1): 25% – 40 | C50 (amount of Arf GAP needed for 50% of maximum observed hydrolysis) [8, 11]: > 500 nM | Maximum GTP Hydrolysis [8, 11]: 15 ± 1% | C50 (amount of Arf GAP needed for 50% of maximum observed hydrolysis) [8, 12]: > 500 nM | Maximum GTP Hydrolysis [8, 12]: 6.2 ± 1.2% | C50 (amount of Arf GAP needed for 50% of maximum observed hydrolysis) [8, 13]: > 500 nM | Maximum GTP Hydrolysis [8, 13]: 37 ± 5.2% | C50 (amount of Arf GAP needed for 50% of maximum observed hydrolysis) [8, 14]: > 500 nM | Maximum GTP Hydrolysis [8, 14]: 25 ± 2.0% | GAP activity compared to purified Arf GAP1 ([8]; no coatomer): little activity compared to purified Arf GAP1 | first order rate constant, effect of vesicle size (Arf GAP2 [2]; 3.4 μM Arf GAP2, 0.6 μM myrArf1•GTP, no coatomer): three-fold greater on the smaller vesicles than on the larger vesicles | rate constant relative to kcat of Arf GAP1 (Arf GAP2 [2]; 3.4 μM Arf GAP2, no coatomer, kcat of Arf GAP1 from ref 22): less than 1/100 | effect of vesicle size on Arf GAP2 binding to LUVs (Protein binding to LUVs): did not detect an effect of vesicle size | effect of coatomer and curvature on Arf GAP2 (Arf GAP2 [9]): stimulated by coatomer but was not affected by curvature | binding to coatomer relative to Arf GAP1 (coatomer): bind coatomer more tightly than does Arf GAP1

B1: Arf GAP3: Arf GAP that functions with the coat protein coatomer (protein, UniProt Q9NP61 1-516, looked up)
ADP-ribosylation factor …: MGDPSKQDILTIFKRLRSVPTNKVCFDCGAKNPSWASITYGVFLCIDCSGSHRSLGVHLSFIRSTELDSNWSWFQLRCMQVGGNASASSFFHQHGCSTNDTNAKYNSRAAQLYREKIKSLASQATRKHGTDLWLDSCVVPPLSPPPKEEDFFASHVSPEVSDTAWASAIAEPSSLTSRPVETTLENNEGGQEQGPSVEGLNVPTKATLEVSSIIKKKPNQAKKGLGAKKGSLGAQKLANTCFNEIEKQAQAADKMKEQEDLAKVVSKEESIVSSLRLAYKDLEIQMKKDEKMNISGKKNVDSDRLGMGFGNCRSVISHSVTSDMQTIEQESPIMAKPRKKYNDDSDDSYFTSSSSYFDEPVELRSSSFSSWDDSSDSYWKKETSKDTETVLKTTGYSDRPTARRKPDYEPVENTDEAQKKFGNVKAISSDMYFGRQSQADYETRARLERLSASSSISSADLFEEPRKQPAGNYSLSSVLPNAPDMAQFKQGVRSVAGKLSVFANGVVTSIQDRYGS
binding to coatomer relative to Arf GAP1 (coatomer): bind coatomer more tightly than does Arf GAP1
